The source of these data is ChEMBL document CHEMBL4376860, “Discovery of Novel Dual Poly(ADP-ribose)polymerase and Phosphoinositide 3-Kinase Inhibitors as a Promising Strategy for Cancer Therapy” (J Med Chem, 2020).

Molecules are shown by their SMILES. Calls of active or inactive are those of the source. No cut-off for these calls is given here.

One assay has as its system HCC1937. The assay is described as follows: Potency index, ratio of BKM120 IC50 to test compound IC50 for antiproliferative activity against human HCC1937 cells. The class given is functional.
In assay [1] the test system is Mus musculus. The experiment in a line: In vivo inhibition of PI3K in BALB/c mouse xenografted with human MDA-MB-468 cells assessed as reduction in BRCA2 expression at 50 mg/kg, ip administered every 2 days for 34 days measured post-last dose by Western blot analysis. The class given is functional, organism-based. For orientation: A xenograft is tissue or cells of one species grown in another, often human tumour cells in immunodeficient mice.

The target in assay [2] is Phosphatidylinositol 4,5-bisphosphate 3-kinase catalytic subunit alpha isoform (Homo sapiens, UniProt P42336). The assay is described as follows: Inhibition of PI3Kalpha (unknown origin) using PIP2 as substrate measured after 1 hr by ADP-glo plus luminescence assay. In general terms: ADP-Glo first removes unused ATP, then detects ADP through luciferase.
Phosphatidylinositol 4,5-bisphosphate 3-kinase catalytic subunit alpha isoform, sequence (P42336 whole entry, canonical isoform): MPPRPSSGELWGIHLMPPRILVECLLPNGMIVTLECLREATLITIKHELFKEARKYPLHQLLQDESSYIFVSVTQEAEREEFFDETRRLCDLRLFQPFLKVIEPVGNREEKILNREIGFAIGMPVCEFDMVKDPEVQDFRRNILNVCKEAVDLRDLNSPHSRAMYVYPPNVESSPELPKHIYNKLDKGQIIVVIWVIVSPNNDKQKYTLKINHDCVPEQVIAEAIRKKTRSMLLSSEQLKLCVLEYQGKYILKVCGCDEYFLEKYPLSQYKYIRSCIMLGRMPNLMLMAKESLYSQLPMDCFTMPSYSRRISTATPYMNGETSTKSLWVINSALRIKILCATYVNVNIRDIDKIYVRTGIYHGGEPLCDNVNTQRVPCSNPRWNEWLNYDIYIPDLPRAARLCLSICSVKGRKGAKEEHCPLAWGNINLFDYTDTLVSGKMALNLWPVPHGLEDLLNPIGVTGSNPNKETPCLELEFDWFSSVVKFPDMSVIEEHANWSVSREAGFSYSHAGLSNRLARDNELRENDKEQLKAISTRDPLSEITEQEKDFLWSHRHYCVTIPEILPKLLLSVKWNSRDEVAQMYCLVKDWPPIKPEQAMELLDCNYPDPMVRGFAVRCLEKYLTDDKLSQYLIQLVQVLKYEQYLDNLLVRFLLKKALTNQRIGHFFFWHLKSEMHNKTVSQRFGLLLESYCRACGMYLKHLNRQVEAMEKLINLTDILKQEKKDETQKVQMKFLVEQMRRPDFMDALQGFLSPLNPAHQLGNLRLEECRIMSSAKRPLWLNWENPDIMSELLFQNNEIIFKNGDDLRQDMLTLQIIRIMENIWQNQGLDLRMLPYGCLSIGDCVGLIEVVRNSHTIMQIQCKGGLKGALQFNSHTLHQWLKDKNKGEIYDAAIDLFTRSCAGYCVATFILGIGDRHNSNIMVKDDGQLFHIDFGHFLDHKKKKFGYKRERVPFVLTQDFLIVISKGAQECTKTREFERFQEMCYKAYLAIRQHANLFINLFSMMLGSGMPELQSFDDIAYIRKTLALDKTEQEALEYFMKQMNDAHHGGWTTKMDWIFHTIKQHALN
Assay [3] has as its system MDA-MB-468. The assay is described as follows: Inhibition of PI3K in human MDA-MB-468 cells assessed as reduction in AKT phosphorylation at S473 residue at 1 uM measured after 6 to 72 hrs by Western blot analysis. The class given is cell-based. Put shortly: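 MDA-MB-468 cells seeded overnight, then exposed for 6 h; control medium contained 1‰ DMSO. Lysates run on 8–12% SDS-PAGE and transferred to PVDF. Blots blocked in 5% BSA/TBST and probed for pAKT-Ser473/total AKT or pS6-Ser240/total S6, with β-actin as loading control. HRP secondary with ECL detection; bands quantified by densitometry. Three independent experiments.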

Assay [4] concerns HCT-116. The experiment in a line: Potency index, ratio of BKM120 IC50 to test compound IC50 for antiproliferative activity against human HCT116 cells. Type of assay: functional.
The subject of assay [5] is Mus musculus. The assay is described as follows: In vivo inhibition of PI3K in BALB/c mouse xenografted with human MDA-MB-468 cells assessed as reduction in pS6 phosphorylation at S240 residue at 50 mg/kg, ip administered every 2 days for 34 days measured post-last dose by Western blot analysis. Type of assay: functional, organism-based.
Assay [6] concerns MDA-MB-468. The assay is described as follows: Induction of apoptosis in human MDA-MB-468 cells assessed as increase in cleaved PARP level at 1 uM […] by Western blot analysis. Type of assay: functional, cell-based. For orientation: In western blotting, separated proteins are transferred to a membrane and probed.
In assay [7] the target is Phosphatidylinositol 4,5-bisphosphate 3-kinase catalytic subunit beta isoform (Homo sapiens, UniProt P42338). The assay is described as follows: Inhibition of PI3Kbeta (unknown origin) using PIP2 as substrate measured after 1 hr by ADP-glo plus luminescence assay.
Phosphatidylinositol 4,5-bisphosphate 3-kinase catalytic subunit beta isoform, sequence (P42338 whole entry, canonical isoform): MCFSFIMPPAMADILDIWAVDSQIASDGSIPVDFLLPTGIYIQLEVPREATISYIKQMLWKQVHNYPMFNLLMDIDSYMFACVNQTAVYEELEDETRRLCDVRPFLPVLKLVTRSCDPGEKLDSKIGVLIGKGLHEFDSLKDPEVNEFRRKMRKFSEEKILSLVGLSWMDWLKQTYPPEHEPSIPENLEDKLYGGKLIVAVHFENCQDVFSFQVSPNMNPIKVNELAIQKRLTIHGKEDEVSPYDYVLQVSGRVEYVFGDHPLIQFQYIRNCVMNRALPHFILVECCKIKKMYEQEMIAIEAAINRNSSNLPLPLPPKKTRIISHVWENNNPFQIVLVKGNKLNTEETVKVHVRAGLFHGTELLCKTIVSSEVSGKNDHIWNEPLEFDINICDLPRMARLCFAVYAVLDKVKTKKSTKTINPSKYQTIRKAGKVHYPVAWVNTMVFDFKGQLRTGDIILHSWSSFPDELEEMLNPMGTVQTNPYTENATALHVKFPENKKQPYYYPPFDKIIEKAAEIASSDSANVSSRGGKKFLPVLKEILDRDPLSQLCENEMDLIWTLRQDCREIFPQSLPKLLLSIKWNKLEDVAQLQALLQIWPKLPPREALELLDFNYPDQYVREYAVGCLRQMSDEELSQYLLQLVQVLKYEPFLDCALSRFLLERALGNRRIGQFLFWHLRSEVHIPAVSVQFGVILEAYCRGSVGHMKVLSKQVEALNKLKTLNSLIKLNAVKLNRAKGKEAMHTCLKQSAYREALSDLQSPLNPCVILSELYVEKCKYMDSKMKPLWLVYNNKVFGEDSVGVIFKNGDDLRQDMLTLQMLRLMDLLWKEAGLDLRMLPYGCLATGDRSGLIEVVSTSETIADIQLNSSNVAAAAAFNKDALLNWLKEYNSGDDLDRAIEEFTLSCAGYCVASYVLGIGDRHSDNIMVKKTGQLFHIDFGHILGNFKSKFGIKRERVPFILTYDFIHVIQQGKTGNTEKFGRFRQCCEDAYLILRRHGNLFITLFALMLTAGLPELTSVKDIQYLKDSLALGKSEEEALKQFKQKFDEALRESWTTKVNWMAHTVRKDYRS
Assay [8] relates to MDA-MB-468. The assay is described as follows: Activation of ERK in human MDA-MB-468 cells assessed as increase in ERK autophosphorylation at T202 residue at 1 uM measured after 6 to 72 hrs by Western blot analysis. The class given is cell-based. Put shortly: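 MDA-MB-468 cells seeded in six-well plates, incubated overnight, then treated for 6 h, with 1‰ (v/v) DMSO medium as control. Lysates cleared at 4 °C, protein quantified by BCA, resolved by 8-12% SDS-PAGE and transferred to PVDF. Membranes blocked in 5% BSA/TBST, probed with primary antibodies (pERK-Thr202, total ERK, cleaved PARP, β-actin) and HRP secondary. ECL detection, band densitometry.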

The subject of assay [9] is MDA-MB-468. The assay is described as follows: Potency index, ratio of BKM120 IC50 to test compound IC50 for antiproliferative activity against human MDA-MB-468 cells. The class given is functional.
Assay [10] deals with MDA-MB-468. The experiment in a line: Induction of apoptosis in human MDA-MB-468 cells assessed as necrotic cells at 1 uM measured after 72 hrs in presence of PARP inhibitor olaparib by Annexin V-FITC/propidium iodide staining based flow cytometry (reference value: 0.13%). The class given is functional.
Assay [11] deals with MDA-MB-468. The assay is described as follows: Induction of DNA damage in human MDA-MB-468 cells at 1 uM measured after 72 hrs in presence of PARP inhibitor olaparib by comet assay. The class given is functional, cell-based. Put shortly:
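MDA-MB-468 cells treated for 72 h, harvested and run in a neutral comet assay. Ethidium bromide staining after electrophoresis. About 200 cell images per group analysed with CASP. DNA damage scored as tail intensity (percentage DNA in tail) and olive tail moment. Mean ± SD of three independent experiments.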

Assay [12] has as its system MDA-MB-468. The assay is described as follows: Induction of apoptosis in human MDA-MB-468 cells assessed as early apoptotic cells at 1 uM measured after 72 hrs in presence of PARP inhibitor olaparib by Annexin V-FITC/propidium iodide staining based flow cytometry (reference value: 3.88%). Type of assay: functional.
The test system of assay [13] is HCT-116. The experiment in a line: cells. The note with it: Homo sapiens, HCT-116, 168 h, read-out: pIC50 (converted).
The subject of the next assay is SW-620. The experiment in a line: cells. The note with it: Homo sapiens, SW-620, 168 h, read-out: pIC50 (converted).
A further assay concerns Jurkat. The assay is described as follows: cells. The note with it: Homo sapiens, 168 h, read-out: pIC50 (converted).
Another assay relates to A549. The assay is described as follows: cells. The note with it: Homo sapiens, A549, 168 h, read-out: pIC50 (converted).
For a further assay, the system named is DU-145. The experiment in a line: cells. The note with it: Homo sapiens, DU-145, 168 h, read-out: pIC50 (converted).

Turning to `Nc1cc(C(F)(F)F)c(-c2nc3c(c(N4CCOCC4)n2)CCN(C(=O)c2cc(Cc4n[nH]c(=O)c5ccccc45)ccc2F)C3)cn1`, the “Ratio IC50” value with HCC1937, with HCT-116 [4] and with MDA-MB-468 [9] was “>=4” in each case. The inhibition entry in the assay with Mus musculus [1], in the assay on MDA-MB-468 [3] and with Mus musculus [5] was “Active” in each case. Also, the IC50 in assay [2] was 0.00562 µM; in assay [7], 0.288 µM. Moreover, the result with MDA-MB-468 [6] and with MDA-MB-468 [8] was Active.
`Nc1cc(C(F)(F)F)c(-c2cc(N3CCOCC3)nc(N3CCOCC3)n2)cn1` [BUPARLISIB]: the Activity with MDA-MB-468 [10] was found to be 1.48%; with MDA-MB-468 [12], 9.21%. For the same molecule, the outcome in the assay on MDA-MB-468 [11] was Active. Further, the IC50 was 1.23 µM in the assay on HCT-116 [13]; 3.24 µM in the assay with SW-620; 1.29 µM in the assay on Jurkat; 0.646 µM with A549; 1.17 µM in the assay on DU-145.
